Assay results taken from ChEMBL document CHEMBL5712090, “Therapeutic targeting of p300/CBP HAT domain for the treatment of NUT midline carcinoma” (Oncogene, 2020).
Activity calls are given as the source filed them. No cut-off for these calls is given here.

Assays:
HCC2429 [1] = assay: Induction of cell cycle arrest in human HCC2429 cells assessed as G1 cell cycle arrest at 0.5 microM incubated for 24 hrs by flow cytometry analysis; assay type: functional, cell-based
Procedure, shortened: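 HCC2429 cells exposed to 0.5 or 1 µM for 24, 48 and 72 h, then analysed by flow cytometry. Mean ± SEM, three independent experiments.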

HCC2429 [2] = assay: Induction of cell differentiation in human HCC2429 cells assessed as c-fos mRNA level at 250 nM for 5 days in presence of JQ1 by qRT-PCR analysis; assay type: functional, cell-based; conditions: time 5.0 day
Procedure, shortened: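 HCC2429 cells given 250 nM, 50 nM JQ1, or the combination for 5 days. KRT10, KRT14, TGM1 and c-fos mRNA by qRT-PCR. Mean ± SEM of three independent experiments.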

HCC2429 [3] = assay: Inhibition of p300/CBP in human HCC2429 cells assessed as H3K27ac protein acetylation at 1 microM for 3 days by immunofluorescence analysis; assay type: cell-based; conditions: time 3.0 day
Procedure, shortened: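 HCC2429 cells treated 3 days with 1 µM or DMSO. H3K27ac, BRD4-NUT and wild-type BRD4 imaged by immunofluorescence.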

HCC2429 [4] = assay: Downregulation of TP63 mRNA level in human HCC2429 cells for 48 hrs treatment by qRT-PCR analysis; assay type: functional, cell-based
Procedure, shortened: (§1)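 HCC2429 cells treated at indicated concentrations for 48 h. MYC, CCAT1 and TP63 mRNA measured by quantitative RT-PCR.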

HCC2429 [5] = assay: Induction of cell differentiation in human HCC2429 cells assessed as increase in c-fos mRNA level at 0.5 microM for 5 days by qRT-PCR analysis
Ty-82 = assay: Antiproliferative activity against human Ty-82 cells for 72 hrs incubation measured by Celltiter Glo Cell Viability assay; assay type: functional, cell-based; conditions: TY82, 72 h
Procedure, shortened: (§2)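 Cells exposed to inhibitor over 10 nM–25 µM for 72 h; viability read by CellTiter Glo luminescence. IC50 taken from dose-response curve fit. Mean ± SD of three technical replicates.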

HCC2429 [6] = assay: Inhibition of p300/CBP in human HCC2429 cells assessed as BRD4-NUT level at MYC promoter and TP63 enhancer region with 1 microM for 3 days by ChIP analysis; assay type: cell-based; conditions: time 3.0 day
Procedure, shortened: (§3)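 HCC2429 cells held 3 days at 1 µM or DMSO. Chromatin precipitated with H3K27ac, NUT or normal rabbit IgG antibodies. MYC promoter and TP63 enhancer quantified by qPCR as fold enrichment over IgG. Mean ± SEM, four independent experiments.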

HCC2429 [7] = assay: Downregulation of CCAT1 mRNA level in human HCC2429 cells for 48 hrs treatment by qRT-PCR analysis; assay type: functional, cell-based; procedure, shortened: as §1
HCC2429 [8] = assay: Induction of apoptosis in human HCC2429 cells assessed as cleaved caspase-3 expression at 0.5 microM incubated for 72 hrs by immunoblot analysis; assay type: functional, cell-based
Procedure, shortened: (§4)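 HCC2429 cells given 0.5 or 1 µM for 24, 48 and 72 h. Cleaved caspase-3 detected by immunoblot.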

HCC2429 [9] = assay: Induction of apoptosis in human HCC2429 cells assessed as cleaved caspase-3 expression at 250 nM incubated for 72 hrs in presence of JQ1 by immunoblot analysis; assay type: functional, cell-based
Procedure, shortened: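 HCC2429 cells treated 72 h with 250 nM alone, 50 nM JQ1 alone, or both combined. Cleaved caspase-3 detected by immunoblot.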

HCC2429 [10] = assay: Inhibition of p300/CBP in human HCC2429 cells assessed as H3K27ac protein acetylation at MYC promoter and TP63 enhancer region with 1 microM for 3 days by ChIP analysis; assay type: cell-based; conditions: time 3.0 day; procedure, shortened: as §3
HCC2429 [11] = assay: Induction of squamous differentiation in human HCC2429 cells assessed as accumulation of pan-keratin in cytoplasm at 0.5 microM for 5 days by immunofluorescence staining method; assay type: functional, cell-based; conditions: time 5.0 day
Procedure, shortened: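 HCC2429 cells exposed 5 days to 0.5 µM. Cytokeratin detected by immunofluorescence.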

PER-403 = assay: Induction of squamous differentiation in human PER-403 cells assessed as change in cell phenotype at 0.5 microM for 5 days by immunofluorescence staining method; assay type: functional, cell-based; conditions: time 5.0 day
HCC2429 [12] = assay: Inhibition of colony formation in human HCC2429 cells assessed as inhibition in colony formation at 250 nM incubated for 72 hrs in presence of JQ1 by crystal violet staining based assay; assay type: functional, cell-based
Procedure, shortened: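 HCC2429 cells incubated 72 h with 250 nM, 50 nM JQ1, or both. Colony formation then scored.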

HCC2429 [13] = assay: Downregulation of MYC mRNA level in human HCC2429 cells for 48 hrs treatment by qRT-PCR analysis; assay type: functional, cell-based; procedure, shortened: as §1
[14] = Antiproliferative activity against human 00-143 cells for 72 hrs incubation measured by Celltiter Glo Cell Viability assay; assay type: functional, cell-based; conditions: 00-143, 72 h; procedure, shortened: as §2
HCC2429 [15] = assay: Induction of cell differentiation in human HCC2429 cells assessed as increase in involucrin-protein level at 0.5 microM for 5 days by immunoblot analysis
HCC2429 [16] = assay: Induction of apoptosis in human HCC2429 cells assessed as cleaved caspase-3 expression at 0.5 microM incubated for 48 hrs by immunoblot analysis; assay type: functional, cell-based; procedure, shortened: as §4
TC-797 = assay: Induction of squamous differentiation in human TC-797 cells assessed as change in cell phenotype at 0.5 microM for 5 days by immunofluorescence staining method; assay type: functional, cell-based; conditions: time 5.0 day
HCC2429 [17] = assay: Downregulation of MYC protein level in human HCC2429 cells for 48 hrs treatment by qRT-PCR analysis; assay type: functional, cell-based; conditions: in the assay text read “immunoblot analysis” for “qRT-PCR analysis”
Procedure, shortened: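 HCC2429 cells treated at indicated concentrations for 48 h. MYC and H3K27ac protein assessed by immunoblot.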

HCC2429 [18] = assay: Induction of squamous differentiation in human HCC2429 cells assessed as flattening of cells at 0.5 microM for 5 days by immunofluorescence staining method; assay type: functional, cell-based; conditions: time 5.0 day
HCC2429 [19] = assay: Antiproliferative activity against human HCC2429 cells for 72 hrs incubation measured by Celltiter Glo Cell Viability assay; assay type: functional, cell-based; conditions: HCC2429, 72 h; procedure, shortened: as §2

For CNC(=O)Nc1ccc2c(c1)CC[C@@]21OC(=O)N(CC(=O)N(Cc2ccc(F)cc2)[C@@H](C)C(F)(F)F)C1=O [A-485], the Activity (HCC2429 [1]) was “Active”, the Activity (HCC2429 [2]) was “Active” and the inhibition (HCC2429 [3]) was “Active”. The Activity (HCC2429 [4]) was “Active”, the Activity (HCC2429 [5]) was “Active” and the IC50 (Ty-82) was 210 nM. For the same compound, the inhibition (HCC2429 [6]) was “Active”, the Activity (HCC2429 [7]) was “Active” and the Activity (HCC2429 [8]) was “Active”. For the same compound, the Activity (HCC2429 [9]) was “Active”, the inhibition (HCC2429 [10]) was “Active” and the Activity (HCC2429 [11]) was “Active”. For the same compound, the Activity (PER-403) was “Active”, the inhibition (HCC2429 [12]) was “Active” and the Activity (HCC2429 [13]) was “Active”. The IC50 [14] was 980 nM, the Activity (HCC2429 [15]) was “Active” and the Activity (HCC2429 [16]) was “Active”. The Activity (TC-797) was “Active”, the Activity (HCC2429 [17]) was “Active” and the Activity (HCC2429 [18]) was “Active”. The IC50 (HCC2429 [19]) was 750 nM.
